# Published values from different studies.
# Lines come from different studies, so protocols differ.
# Target: 5-hydroxytryptamine receptor 3A (HTR3A, Homo sapiens, UniProt P46098)
# Tested at: 10 µM
# Residues used in one study (P46098 24-478): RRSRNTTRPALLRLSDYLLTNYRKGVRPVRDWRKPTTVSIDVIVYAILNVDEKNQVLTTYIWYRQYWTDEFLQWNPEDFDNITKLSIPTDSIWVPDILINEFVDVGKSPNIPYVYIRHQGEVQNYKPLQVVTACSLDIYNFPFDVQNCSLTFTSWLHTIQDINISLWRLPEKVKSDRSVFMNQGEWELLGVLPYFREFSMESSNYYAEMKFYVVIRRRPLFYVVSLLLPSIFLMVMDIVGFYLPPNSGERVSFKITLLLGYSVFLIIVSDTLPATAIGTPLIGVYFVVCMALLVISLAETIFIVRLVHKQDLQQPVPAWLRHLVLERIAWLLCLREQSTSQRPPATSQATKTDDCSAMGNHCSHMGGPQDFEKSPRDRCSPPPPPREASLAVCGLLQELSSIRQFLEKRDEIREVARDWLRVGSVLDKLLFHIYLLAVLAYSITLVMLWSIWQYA
Structure (SMILES),assay,inhibition
CCCNc1nc2ccccc2n1Cc1ccc(Cl)cc1,cell-free assay,-1.96%
O=C(NC1C2CCN(CC2)C1Cc1cccnc1)c1cc2ccccc2o1 (stereo not shown),"ligand displacement, radioligand",25%
CC[C@H](CC(=O)O)n1c(=O)c2ncccc2n(Cc2cn(C)c3cc(C)cc(C)c23)c1=O,cell-free assay,0.31%
O=C1N=C(N2CCCCN2)S/C1=C\c1ccc(F)cc1O,"ligand displacement, radioligand",17%
COc1cc2c3c(c1OC)-c1cc4c(cc1CC3N(CC1CC1)CC2c1ccccc1)OCO4 (stereo not shown),"ligand displacement, radioligand",-13.3%
COc1cc(N[C@@H]2CCCC[C@]2(O)C(F)(F)F)ccc1F,cell-free assay,11.6%
O=C(c1ccc(Cl)cc1)N(Cc1ccccc1)C1CCCCC1,"ligand displacement, radioligand",1.9%
N#Cc1cc(Cn2c(N3CCCC3)nc3ccccc32)ccc1F,cell-free assay,-12.4%
CCN(CC)c1ccc(C2Nc3ccc(C(=O)c4ccccc4)cc3NC3=C2C(=O)CC(C)(C)C3)cc1 (stereo not shown),"ligand displacement, radioligand",-5%
COc1cc(NC(C)=O)c(Cl)cc1C(=O)Nc1nccs1,"ligand displacement, radioligand",15.9%
